# Source: PubChem BioAssay AID504407 (Broad Institute, 2011)
# A number with no mark means an inactive call.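 The calls were made as follows: active = cytochrome c release activity at 50 µM, scaled between control wells and rounded, of 10% or more; inactive = the rest.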
# Assay: cytochrome c release from parental CHL-1 mitochondria, counter-screen for A1 inhibitor project, biochemical, CHL-1 wild type, cytochrome c ELISA, dry powder (AID 504407)
# Conditions: CHL-1 isolated mitochondria, at 50 µM, hits give high values
# Procedure, shortened: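 Test system: isolated mitochondria from wild-type CHL-1 cells; technique: cytochrome c ELISA absorbance, 450 nm with 540 nm correction; read-out: cytochrome c in supernatant after 8000 g pelleting; schedule: compound exposure of mitochondria, 30 min at 30 °C; control set: DMSO-treated negative controls, tBid-treated positive controls; medium: AT buffer, 80 mM KCl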
smiles,measurement,value
Cn1c(=O)c([N+](=O)[O-])c(Cl)c2ccccc21,cytochrome c release activity,0.1%
